In brackets after ≈: the same amount, converted by molar mass.
Experiments:
[1] = tested on: Mycobacterium tuberculosis; assay: Antimycobacterial activity against Mycobacterium tuberculosis H37Rv after 10 days by MABA; format: functional; conditions: 240 h
How it was run: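 MABA in 7H9 medium: log-phase culture passed through 8 µm filter, density set by OD600 and McFarland standards, 1 × 10^6 cells per well with drug dilutions; aerobic incubation 37 °C 10 days, then 0.02 % resazurin, overnight 37 °C. MIC = lowest concentration preventing blue-to-pink change. Triplicate; medium+inoculum and medium-only controls.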

[2] = tested on: Mycobacterium tuberculosis; assay: Antimycobacterial activity against MDR Mycobacterium tuberculosis isolate 591 after 15 days by MABA; format: functional; conditions: isolate 591, 360 h
How it was run: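 MABA in 7H9 medium on MDR clinical isolate 591: filtered single-cell suspension, 1 × 10^6 cells per well with drug dilutions, aerobic 37 °C; 0.02 % resazurin added on day 15, overnight 37 °C. MIC = lowest concentration preventing blue-to-pink change. Triplicate; medium+inoculum and medium-only controls.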

[3] = tested on: Mycobacterium tuberculosis; assay: Bactericidal activity against Mycobacterium tuberculosis H37Rv after 4 weeks by MABA; format: functional; conditions: 672 h
[4] = tested on: Mycobacterium tuberculosis; assay: Ratio of MBC to MIC for Mycobacterium tuberculosis H37Rv; format: functional
[5] = Cytotoxicity against human THP1 cells assessed as cell viability at 4.68 ug/ml after 48 hrs by MTT assay relative to control; format: cell-based; conditions: THP-1 cells, read-out: Activity
How it was run: (§1)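 THP-1 cells (human monocytic line) seeded at 10^4 per well and adhered with phorbol myristate acetate (20 ng/mL). Then given fresh RPMI with 10% foetal calf serum and 2 mM L-glutamine, plus compound by serial double dilution (4.68–150 µg/mL), with DMSO and no-DMSO controls. Incubated 24 or 48 h at 37 °C, 5% CO2. MTT added for 4 h, formazan dissolved in DMSO, A540 read, percentage survival calculated.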

[6] = tested on: Mycobacterium tuberculosis; assay: Potency index, ratio of isoniazid MIC to compound MIC for antimycobacterial activity against MDR Mycobacterium tuberculosis isolate 591; format: functional
[7] = tested on: Mycobacterium tuberculosis; assay: Potency index, ratio of rifampicin MIC to compound MIC for antimycobacterial activity against MDR Mycobacterium tuberculosis isolate 591; format: functional
[8] = tested on: Mycobacterium tuberculosis; assay: Potency index, ratio of ethambutol MIC to compound MIC for antimycobacterial activity against MDR Mycobacterium tuberculosis isolate 591; format: functional
[9] = tested on: Mycobacterium tuberculosis; assay: Potency index, ratio of streptomycin MIC to compound MIC for antimycobacterial activity against MDR Mycobacterium tuberculosis isolate 591; format: functional
[10] = tested on: THP-1; assay: Cytotoxicity against human THP1 cells assessed as growth inhibition after 24 to 48 hrs by MTT assay; format: cell-based; how it was run: as §1
[11] = Selectivity index, ratio of IC50 for cytotoxicity against human THP1 cells to MIC for Mycobacterium tuberculosis H37Rv; format: toxicity, cell-based; conditions: THP-1 cells, read-out: Selectivity Index
How it was run: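 THP-1 cells, 10^4/well, adhered with PMA 20 ng/mL, in RPMI with 10 % FCS and 2 mM L-glutamine; exposed to 4.68–150 µg/mL for 24 and 48 h at 37 °C, 5 % CO2; MTT 4 h, formazan in DMSO, A540. Index = THP-1 IC50 divided by H37Rv MABA MIC.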

[12] = Cytotoxicity against human THP1 cells assessed as cell viability at 4.68 ug/ml after 24 hrs by MTT assay relative to control; format: cell-based; conditions: THP-1 cells, read-out: Activity; how it was run: as §1
[13] = Cytotoxicity against human THP1 cells assessed as cell viability at 9.36 ug/ml after 24 hrs by MTT assay relative to control; format: cell-based; conditions: THP-1 cells, read-out: Activity; how it was run: as §1
[14] = Cytotoxicity against human THP1 cells assessed as cell viability at 9.36 ug/ml after 48 hrs by MTT assay relative to control; format: cell-based; conditions: THP-1 cells, read-out: Activity; how it was run: as §1
[15] = Cytotoxicity against human THP1 cells assessed as cell viability at 18.72 ug/ml after 24 hrs by MTT assay relative to control; format: cell-based; conditions: THP-1 cells, read-out: Activity; how it was run: as §1
[16] = Cytotoxicity against human THP1 cells assessed as cell viability at 18.72 ug/ml after 48 hrs by MTT assay relative to control; format: cell-based; conditions: THP-1 cells, read-out: Activity; how it was run: as §1
[17] = Cytotoxicity against human THP1 cells assessed as cell viability at 37.48 ug/ml after 24 hrs by MTT assay relative to control; format: cell-based; conditions: THP-1 cells, read-out: Activity; how it was run: as §1
[18] = Cytotoxicity against human THP1 cells assessed as cell viability at 37.48 ug/ml after 48 hrs by MTT assay relative to control; format: cell-based; conditions: THP-1 cells, read-out: Activity; how it was run: as §1
[19] = Cytotoxicity against human THP1 cells assessed as cell viability at 75 ug/ml after 24 hrs by MTT assay relative to control; format: cell-based; conditions: THP-1 cells, read-out: Activity; how it was run: as §1
[20] = Cytotoxicity against human THP1 cells assessed as cell viability at 75 ug/ml after 48 hrs by MTT assay relative to control; format: cell-based; conditions: THP-1 cells, read-out: Activity; how it was run: as §1
[21] = Cytotoxicity against human THP1 cells assessed as cell viability at 150 ug/ml after 24 hrs by MTT assay relative to control; format: cell-based; conditions: THP-1 cells, read-out: Activity; how it was run: as §1
[22] = Cytotoxicity against human THP1 cells assessed as cell viability at 150 ug/ml after 48 hrs by MTT assay relative to control; format: cell-based; conditions: THP-1 cells, read-out: Activity; how it was run: as §1

## Cc1cc(=O)oc2cc(OCc3cn([C@@H]4O[C@H](COC(=O)c5ccccc5)[C@@H](OC(=O)c5ccccc5)[C@H]4OC(=O)c4ccccc4)nn3)c(Cl)cc12
[1]
  MIC: 13.5 µM (≈ 9.94 µg/mL)
[2]
  MIC: 20.4 µM (≈ 15 µg/mL)
[3]
  MBC: 27.2 µM (≈ 20 µg/mL)
[4]
  Ratio: 2

## O=C(OC[C@H]1O[C@@H](n2cc(COc3ccc4c(-c5ccccc5)cc(=O)oc4c3)nn2)[C@H](OC(=O)c2ccccc2)[C@@H]1OC(=O)c1ccccc1)c1ccccc1
[5]
  viability at 48 h, 4.68 ug/ml: 95%
[1]
  MIC: 5.2 µM (≈ 3.97 µg/mL)
[2]
  MIC: 5.2 µM (≈ 3.97 µg/mL)
[3]
  MBC: 10.5 µM (≈ 8.02 µg/mL)
[4]
  Ratio: 2
[6]
  Ratio: 7 - 420
[7]
  Ratio: 7 - 420
[8]
  Ratio: 7 - 420
[9]
  Ratio: 7 - 420
[10]
  IC50: > 196 µM
[11]
  selectivity ratio: 37.6
[12]
  viability at 24 h, 4.68 ug/ml: 100%
[13]
  viability at 24 h, 9.36 ug/ml: 100%
[14]
  viability at 48 h, 9.36 ug/ml: 93%
[15]
  viability at 24 h, 18.72 ug/ml: 97%
[16]
  viability at 48 h, 18.72 ug/ml: 84%
[17]
  viability at 24 h, 37.48 ug/ml: 81%
[18]
  viability at 48 h, 37.48 ug/ml: 74%
[19]
  viability at 24 h, 75 ug/ml: 81%
[20]
  viability at 48 h, 75 ug/ml: 70%
[21]
  viability at 24 h, 150 ug/ml: 66%
[22]
  viability at 48 h, 150 ug/ml: 64%

## [H]/N=C(/N)N[C@H]1[C@H](O)[C@@H](O)[C@H](O[C@@H]2O[C@@H](C)[C@](O)(C=O)[C@H]2O[C@@H]2O[C@@H](CO)[C@H](O)[C@@H](O)[C@@H]2NC)[C@@H](N/C(N)=N\[H])[C@@H]1O [STREPTOMYCIN]
[5]
  viability at 48 h, 4.68 ug/ml: 90%
[1]
  MIC: 0.43 µM (≈ 0.25 µg/mL)
[2]
  MIC: 69 µM (≈ 40.1 µg/mL)
[10]
  IC50: > 258 µM
[11]
  selectivity ratio: 600
[12]
  viability at 24 h, 4.68 ug/ml: 100%
[13]
  viability at 24 h, 9.36 ug/ml: 99%
[14]
  viability at 48 h, 9.36 ug/ml: 86%
[15]
  viability at 24 h, 18.72 ug/ml: 98%
[16]
  viability at 48 h, 18.72 ug/ml: 84%
[17]
  viability at 24 h, 37.48 ug/ml: 89%
[18]
  viability at 48 h, 37.48 ug/ml: 77%
[19]
  viability at 24 h, 75 ug/ml: 80%
[20]
  viability at 48 h, 75 ug/ml: 69%
[21]
  viability at 24 h, 150 ug/ml: 75%
[22]
  viability at 48 h, 150 ug/ml: 55%

## CC[C@@H](CO)NCCN[C@@H](CC)CO [ETHAMBUTOL]
[1]
  MIC: 9.7 µM (≈ 1.98 µg/mL)
[2]
  MIC: 73.4 µM (≈ 15 µg/mL)

## O=C(OC[C@H]1O[C@@H](n2cc(COc3ccc4ccc(=O)oc4c3)nn2)[C@H](OC(=O)c2ccccc2)[C@@H]1OC(=O)c1ccccc1)c1ccccc1
[1]
  MIC: 11.6 µM (≈ 7.98 µg/mL)
[2]
  MIC: 14.5 µM (≈ 9.97 µg/mL)
[3]
  MBC: 26.2 µM (≈ 18 µg/mL)
[4]
  Ratio: 2.25

## Cc1cc(=O)oc2cc(-c3cn([C@@H]4O[C@H](CO)[C@@H](O)[C@H]4O)nn3)c(Cl)cc12
[1]
  MIC: 30.5 µM (≈ 12 µg/mL)
[2]
  MIC: 25.4 µM (≈ 10 µg/mL)

## CO[C@H]1/C=C/O[C@@]2(C)Oc3c(C)c(O)c4c(O)c(c(/C=N/N5CCN(C)CC5)c(O)c4c3C2=O)NC(=O)/C(C)=C\C=C\[C@H](C)[C@H](O)[C@@H](C)[C@@H](O)[C@@H](C)[C@H](OC(C)=O)[C@@H]1C [RIFAMPIN]
[1]
  MIC: 0.02 µM (≈ 0.0165 µg/mL)
[2]
  MIC: 152 µM (≈ 125 µg/mL)

## Cc1cc(=O)oc2cc(-c3cn([C@@H]4O[C@H](COC(=O)c5ccccc5)[C@@H](OC(=O)c5ccccc5)[C@H]4OC(=O)c4ccccc4)nn3)ccc12
[1]
  MIC: 11.9 µM (≈ 7.99 µg/mL)
[2]
  MIC: 29.8 µM (≈ 20 µg/mL)
[3]
  MBC: 26.8 µM (≈ 18 µg/mL)
[4]
  Ratio: 2.25

## O=C(OC[C@H]1O[C@@H](n2cc(-c3ccc4c(-c5ccccc5)cc(=O)oc4c3)nn2)[C@H](OC(=O)c2ccccc2)[C@@H]1OC(=O)c1ccccc1)c1ccccc1
[1]
  MIC: 10.9 µM (≈ 8 µg/mL)
[2]
  MIC: 13.6 µM (≈ 9.98 µg/mL)
[3]
  MBC: 24.5 µM (≈ 18 µg/mL)
[4]
  Ratio: 2.25

From ChEMBL document CHEMBL4196081, “Synthesis and antimycobacterial activity of 1-(β-d-Ribofuranosyl)-4-coumarinyloxymethyl- / -coumarinyl-1,2,3-triazole” (Eur J Med Chem, 2018)
